Assay results published in ChEMBL document CHEMBL4229410, “Facile construction of fused benzimidazole-isoquinolinones that induce cell-cycle arrest and apoptosis in colorectal cancer cells” (Bioorg Med Chem, 2018).

What was measured:
HT-29 [1] = test: Induction of apoptosis in human HT-29 cells assessed as early apoptotic cells at 75 uM after 48 hrs by Annexin-V-FITC/propidium iodide staining based flow cytometry (reference value: 1%); format: functional
[2] = biological target: MAP kinase-activated protein kinase 2 (Homo sapiens, UniProt P49137); test: Binding affinity to human MAPKAPK2 (V48 to D345 residues) expressed in bacterial expression system by KINOMEscan assay
[3] = biological target: Casein kinase I isoform gamma-2 (Homo sapiens, UniProt P78368); test: Binding affinity to full length human CSNK1G2 (M1 to K415 residues) expressed in bacterial expression system by KINOMEscan assay
[4] = biological target: Protein kinase C epsilon type (Homo sapiens, UniProt Q02156); test: Binding affinity to human PRKCE (A378 to P737 residues) expressed in mammalian expression system by KINOMEscan assay
SW-620 [5] = test: Induction of apoptosis in human SW620 cells after 48 hrs by Annexin-V-FITC/propidium iodide staining based flow cytometry; format: functional, cell-based
[6] = biological target: MAP kinase-interacting serine/threonine-protein kinase 2 (Homo sapiens, UniProt Q9HBH9); test: Binding affinity to human MKNK2 (G63 to S388 residues) expressed in mammalian expression system by KINOMEscan assay
[7] = biological target: Macrophage colony-stimulating factor 1 receptor (Homo sapiens, UniProt P07333); test: Inhibition of human CSF1R (I564 to S939 residues) expressed in bacterial expression system assessed as residual activity at 5 uM by KINOMEscan assay relative to control
[8] = biological target: 3-phosphoinositide-dependent protein kinase 1 (Homo sapiens) (UniProt O15530); test: Inhibition of full length human PDPK1 (M1 to Q556 residues) expressed in bacterial expression system assessed as residual activity at 5 uM by KINOMEscan assay relative to control
HT-29 [9] = test: Induction of apoptosis in human HT-29 cells assessed as increase in apoptotic bodies after 48 hrs by Hoechst 33342 staining based fluorescence microscopic analysis; format: functional, cell-based
Summary of the method: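 HT29 cells in 24-well plates were treated at 0, 25, 50 or 75 μM for 48 h and fixed 20 min in 4% paraformaldehyde. After Hoechst 33342 staining for 15 min at 37 °C, apoptotic bodies and chromatin condensation were scored by fluorescence microscopy.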

[10] = biological target: Serine/threonine-protein kinase PLK4 (Homo sapiens) (UniProt O00444); test: Inhibition of partial length human PLK4 (M1 to S273 residues) expressed in mammalian expression system assessed as residual activity at 5 uM by KINOMEscan assay relative to control
[11] = biological target: Serine/threonine-protein kinase pim-1 (Homo sapiens, UniProt P11309); test: Inhibition of human PIM1 (A15 to K313 residues) expressed in bacterial expression system assessed as residual activity at 5 uM by KINOMEscan assay relative to control
[12] = biological target: Serine/threonine-protein kinase PAK 1 (Homo sapiens, UniProt Q13153); test: Binding affinity to human PAK1 (S149 to H545 residues) expressed in bacterial expression system by KINOMEscan assay
HT-29 [13] = test: Induction of apoptosis in human HT-29 cells assessed as late apoptotic cells at 75 uM after 48 hrs by Annexin-V-FITC/propidium iodide staining based flow cytometry (reference value: 4.1%); format: functional
[14] = biological target: Tyrosine-protein kinase JAK3 (Homo sapiens, UniProt P52333); test: Binding affinity to human JAK3 JH1 catalytic domain (I781 to S1124 residues) expressed in mammalian expression system by KINOMEscan assay
[15] = biological target: MAP kinase-interacting serine/threonine-protein kinase 1 (Homo sapiens, UniProt Q9BUB5); test: Inhibition of full length human MKNK1 (M1 to L424 residues) expressed in mammalian expression system assessed as residual activity at 5 uM by KINOMEscan assay relative to control
[16] = biological target: Serine/threonine-protein kinase STK11 (Homo sapiens) (UniProt Q15831); test: Inhibition of full length human LKB1 (M1 to Q433 residues) expressed in bacterial expression system assessed as residual activity at 5 uM by KINOMEscan assay relative to control
HT-29 [17] = test: Cell cycle arrest in human HT-29 cells assessed as accumulation at G1-phase at 25 uM after 48 hrs by propidium iodide staining based flow cytometry (reference value: 41.86%); format: functional
[18] = biological target: Serine/threonine-protein kinase PLK3 (Homo sapiens, UniProt Q9H4B4); test: Binding affinity to partial length human PLK3 (A42 to L334 residues) expressed in mammalian expression system by KINOMEscan assay
SW-620 [19] = test: Cell cycle arrest in human SW620 cells assessed as accumulation at G1-phase at 25 uM after 48 hrs by propidium iodide staining based flow cytometry (reference value: 40.56%); format: functional
[20] = biological target: Tyrosine-protein kinase receptor UFO (Homo sapiens) (UniProt P30530); test: Inhibition of human AXL (R497 to Y821 residues) expressed in bacterial expression system assessed as residual activity at 5 uM by KINOMEscan assay relative to control
[21] = biological target: Mast/stem cell growth factor receptor Kit (Homo sapiens, UniProt P10721); test: Inhibition of human KIT (I571 to D952 residues) expressed in bacterial expression system assessed as residual activity at 5 uM by KINOMEscan assay relative to control
[22] = biological target: Serine/threonine-protein kinase 32C (Homo sapiens, UniProt Q86UX6); test: Inhibition of human YANK3 (M68 to G486 residues) expressed in bacterial expression system assessed as residual activity at 5 uM by KINOMEscan assay relative to control
[23] = biological target: Cyclin-dependent kinase 2 (Homo sapiens, UniProt P24941); test: Inhibition of full length human CDK2 (M1 to L298 residues) expressed in bacterial expression system assessed as residual activity at 5 uM by KINOMEscan assay relative to control
[24] = biological target: Epidermal growth factor receptor (Homo sapiens, UniProt P00533, L858R); test: Binding affinity to partial length human EGFR (R669 to V1011 residues) L858R mutant expressed in bacterial expression system by KINOMEscan assay
[25] = biological target: Testis-specific serine/threonine-protein kinase 1 (Homo sapiens, UniProt Q9BXA7); test: Binding affinity to full length human TSSK1B (M1 to Q367 residues) expressed in bacterial expression system by KINOMEscan assay
HT-29 [26] = test: Cell cycle arrest in human HT-29 cells assessed as accumulation at G2-phase at 75 uM after 48 hrs by propidium iodide staining based flow cytometry (reference value: 15.45%); format: functional
[27] = biological target: Receptor tyrosine-protein kinase erbB-2 (Homo sapiens, UniProt P04626); test: Inhibition of human ERBB2 (K646 to V1225 residues) expressed in mammalian expression system assessed as residual activity at 5 uM by KINOMEscan assay relative to control
[28] = biological target: Tyrosine-protein kinase ABL1 (Homo sapiens, UniProt P00519); test: Binding affinity to human non-phosphorylated ABL1 (S229 to K512 residues) expressed in mammalian expression system by KINOMEscan assay

`CC(C)CN(C(=O)c1cccnc1)c1c2ccccc2c(=O)n2c1[nH]c1ccccc12` showed an Activity (HT-29 [1]) of 0.3%, a Kd [2] of at least 5 µM and a Kd [3] of at least 5 µM. The Kd [4] was at least 5 µM, the Activity (SW-620 [5]) was “Dose-dependent effect” and the Kd [6] was at least 5 µM. For the same compound, the Activity [7] was 100%, the Activity [8] was 93% and the Activity (HT-29 [9]) was “Dose-dependent effect”. For the same compound, the Activity [10] was 100%, the Activity [11] was 83% and the Kd [12] was at least 5 µM. It also gave an Activity (HT-29 [13]) of 31.1%, a Kd [14] of at least 5 µM and an Activity [15] of 97%. For the same compound, the Activity [16] was 63%, the Activity (HT-29 [17]) was 42.5% and the Kd [18] was at least 5 µM. It also gave an Activity (SW-620 [19]) of 39.26%, an Activity [20] of 100% and an Activity [21] of 93%. The Activity [22] was 99%, the Activity [23] was 97% and the Kd [24] was at least 5 µM. The Kd [25] was at least 5 µM, the Activity (HT-29 [26]) was 21.78% and the Activity [27] was 97%. For the same compound, the Kd [28] was at least 5 µM.
